A selection: hits, their analogues and other compounds. The true share with any hit is near 1.5%.
CHT allo act – CHT positive allosteric modulators, primary screen, cell-based, membrane potential dye, choline EC20 | CHT-expressing cells; active compounds read high; LV-AA mutant CHT in HEK293 cells | B-score at 10 µM | hit rate 0.49% among 310,000 | High affinity choline transporter 1 (Homo sapiens), Q9GZV3;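 active = initial fluorescence not abnormally high and integrated response B-score, plate-corrected, over 3 SD above library mean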
T cell modulator – modulators of CD8 T cell-vesicle binding, primary screen, mouse 2C CD8+ T cells, flow cytometry; 2C CD8+ T cell-vesicle binding; active compounds read low; response (vesicle binding), % at 7 µM; hit rate 0.068% among 330,000; AID 2052, 2009;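 active = response, share of CD8 T cells binding vesicles, and their 90th percentile fluorescence all below set limits, cut at about 80% in these data, passing the limit was not always enough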;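 note: values below 100% mean blocked vesicle binding to the CD8+ T cells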
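Test system: purified 2C TCR transgenic mouse naive CD8+ T cells. Probe or stimulus: QL9-peptide-loaded Drosophila micro-vesicles bearing Ld, ICAM-1 and B7-1. Incubation: binding step 1.5 h, 37 °C, antibody labelling 20 min, ice. Measured by: flow cytometry of vesicle-bound cells.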
VLA-4 inh – inhibition in human VLA-4 binding assay, primary screen, VLA-4 allosteric modulator project, MLPCN library, flow cytometry, VLA-4 expressing cells; Integrin alpha-4 (Homo sapiens), P13612; ligand binding flow cytometry; inhibition, % (about 7 µM as worked out from the volumes in the protocol); hit rate 0.2% among 330,000; in the data active = inhibition above about 50%
Target sequence (P13612 whole entry, looked up): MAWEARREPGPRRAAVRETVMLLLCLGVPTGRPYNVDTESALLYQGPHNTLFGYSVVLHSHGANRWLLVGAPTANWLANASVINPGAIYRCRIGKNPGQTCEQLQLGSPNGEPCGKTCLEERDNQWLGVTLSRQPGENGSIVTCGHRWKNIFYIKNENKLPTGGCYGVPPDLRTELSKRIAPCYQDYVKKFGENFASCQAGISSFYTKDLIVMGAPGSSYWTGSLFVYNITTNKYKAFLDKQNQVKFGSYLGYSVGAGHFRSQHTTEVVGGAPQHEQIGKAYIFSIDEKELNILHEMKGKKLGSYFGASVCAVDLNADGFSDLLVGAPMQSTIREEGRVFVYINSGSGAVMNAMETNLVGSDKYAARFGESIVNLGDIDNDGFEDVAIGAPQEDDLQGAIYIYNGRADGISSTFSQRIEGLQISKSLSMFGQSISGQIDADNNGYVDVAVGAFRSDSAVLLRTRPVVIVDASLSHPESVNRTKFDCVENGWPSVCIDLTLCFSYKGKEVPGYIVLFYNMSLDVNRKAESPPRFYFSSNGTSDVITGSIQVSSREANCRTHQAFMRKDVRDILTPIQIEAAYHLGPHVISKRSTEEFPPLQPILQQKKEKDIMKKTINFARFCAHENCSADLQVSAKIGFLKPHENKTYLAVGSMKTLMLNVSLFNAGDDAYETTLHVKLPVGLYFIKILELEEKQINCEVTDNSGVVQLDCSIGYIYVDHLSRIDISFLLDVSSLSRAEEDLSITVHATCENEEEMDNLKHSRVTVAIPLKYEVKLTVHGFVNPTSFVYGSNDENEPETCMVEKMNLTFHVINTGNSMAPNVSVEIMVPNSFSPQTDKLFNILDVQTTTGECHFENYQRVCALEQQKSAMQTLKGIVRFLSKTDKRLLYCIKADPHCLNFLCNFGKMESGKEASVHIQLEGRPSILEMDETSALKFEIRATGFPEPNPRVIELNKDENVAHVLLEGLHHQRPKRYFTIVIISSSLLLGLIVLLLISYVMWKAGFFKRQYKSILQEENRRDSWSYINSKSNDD
CHT inh – inhibitors of human choline transporter CHT. High affinity choline transporter 1 (Homo sapiens), Q9GZV3. CHT-expressing cells, membrane potential dye, choline response; active compounds read low. hit rate 0.86% among 310,000. AID 488975, 2010. B-score at 10 µM;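 active = B-score over 3 SD under the library average, and starting fluorescence ratio not unusually high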;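 note: choline stimulus applied at its EC90 after an EC20 pre-addition; B-score computed on integrated fluorescence ratio after choline addition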
VLA-4 allo CP – retest of VLA-4 allosteric modulators, confirmation, cell-based, cherry-picked plates, U937, HUTS-21 LIBS antibody; shares compounds with VLA-4 inh; U937 cells, HUTS-21 LIBS mAb binding, flow cytometry; LDV ligand present at threefold Kd; inhibition, % at 6.7 µM; hit rate 2% among 1,300; in the data active = inhibition above about 40%;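 note: 0% = ligand without compound and 100% = no ligand background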
* hit, by the source's call; i = inactive; x = no result shown; ! = not confirmed by another sample.

SMILES	CHT allo act	T cell modulator	VLA-4 inh	CHT inh	VLA-4 allo CP
O=C(CN(Cc1ccc(Cl)cc1)C(=O)CNS(=O)(=O)c1ccc(F)cc1)NCC1CCCO1 (centres undefined)	i	340.2	-1.7	i	x
Cc1c(NC(=O)Nc2ccc(Cl)c(Cl)c2)c(=O)n(-c2ccccc2)n1C	i	207.8	64.9*	i	8.2
O=C(O)COc1ccccc1/C=N/NC(=O)CSc1nc2ccccc2n1Cc1ccc(Cl)cc1	i	259.0	1.5	i	x
CCN(CC)CCNC(=O)COc1ccc(OC)cc1	i	885.4	57.1*!	i	1.1
Cc1ccn2c(=O)nc(SCC(=O)Nc3ccc4c(c3)OCCO4)nc2c1	i	133.0	-25.0	i	x
N=c1c2c(n(Cc3ccc(Br)cc3)c3c1CCC3)CCCC2	i	163.7	1.1	i	x
COc1ccc(C(=O)NCCc2nnc3ccc(SCC(=O)N4CCCC4)nn23)cc1	i	350.0	10.4	i	x
CCN(CC(=O)NCc1ccc(Cl)cc1)S(=O)(=O)c1ccc(F)cc1	i	167.7	-3.7	i	11.8
Cc1ccccc1NC(=O)c1ccc(CN2CCc3ccccc3C2)cc1	i	432.9	-6.6	i	x
Cc1ccc(-n2c(CSc3nc(C)cc(C)n3)nnc2SCC(=O)N2CCCC2)cc1	i	129.3	50.0*	i	-4.1
O=C(NC1CCCc2ccccc21)c1cccc(Br)c1 (centres undefined)	i	351.3	42.8	i	-17.5
Cc1ccc2[nH]c3c(=O)n(Cc4ccncc4)cnc3c2c1	i	539.5	1.8	i	x
CCN(C(=O)COC(=O)/C(C#N)=C/c1ccc(OC)cc1)C1CCS(=O)(=O)C1 (centres undefined)	i	392.5	-7.2	i	x
CCN(C[C@H]1N[C@@](Cc2ccccc2)(C(=O)OC)[C@H]2C(=O)N(Cc3ccccc3)C(=O)[C@@H]12)C(=O)c1ccccc1	x	353.3	49.9*	x	4.4
O=C1N[C@H](C(=O)O)CS1	i	534.3	53.9*	i	4.7
COc1ccc(C(CNC(=O)CSc2ccccc2F)N2CCOCC2)cc1 (centres undefined)	i	655.2	-2.6	i	x
CC(=O)Nc1nnc(-c2ccc(Cl)s2)o1	i	598.4	18.4	i	x
C[C@H](CO)N1C[C@H](C)[C@@H](CN(C)C(=O)Nc2ccc3c(c2)OCO3)Oc2c(NC(=O)Nc3ccc(C(F)(F)F)cc3)cccc2C1=O	x	170.8	-1.1	x	x
O=C(NCc1ccccc1)C1CCCN(C(=O)Nc2ccccc2)C1 (centres undefined)	i	316.7	75.2*	i	0.0
CCCCC[C@@H]1C=C(C(=O)O)[C@H](c2ccc(F)cc2)N1S(=O)(=O)c1ccc(C)cc1	x	241.6	-22.4	x	0.0
CC(C)CCN(C(=O)c1ccccn1)c1c(N)n(Cc2ccccc2)c(=O)[nH]c1=O	x	358.0	-4.5	x	x
CCC(=O)c1cn(CC(=O)Nc2cccc(C)c2C)c2ccccc12	i	442.5	23.2	i	2.9
CCn1c(=N)n(CC(O)c2cccs2)c2ccccc21 (centres undefined)	i	365.4	41.2	i	2.1
COCCn1cnc2c1c(=O)n(Cc1ccc(C#N)cc1)c(=O)n2Cc1ccccc1	i	218.0	-2.5	i	x
CN1CC(=O)N(CC(=O)Nc2ccc(Br)cc2F)C1=O	i	941.2	69.6*	i	-2.2
SMILES	CHT allo act	T cell modulator	VLA-4 inh	CHT inh	VLA-4 allo CP
CCc1ccc(NC(=O)Cn2cnc([N+](=O)[O-])c2)cc1	i	358.8	53.8*	i	7.0
CCOc1ccccc1NC(=O)NCc1ccccc1	i	371.9	50.3*	i	-5.8
COc1cc2ncc(S(=O)(=O)c3ccccc3)c(N3CCC4(CC3)OCCO4)c2cc1OC	i	150.6	-0.7	i	x
COc1ccc(N2C(=O)CC(N3CCCCC3)C2=O)cc1 (centres undefined)	i	394.9	0.0	i	-3.0
CN(CC(=O)Nc1ccc(N2CCOCC2)cc1)C(=O)CCNC(=O)c1ccc(Br)cc1	i	225.0	49.9*	i	-3.5
O=C(O)c1c(C(=O)O)c(-c2ccc(F)cc2)n2c1CCC2	i	167.4	43.6	i	-12.6
CCN(C(=O)C(C)Sc1nnc(-c2ccncc2)n1C)C1CCCCC1 (centres undefined)	x	257.2	17.3	x	x
CC(=O)Nc1nonc1NC(=O)COc1ccccc1	i	380.1	-5.2	i	x
COc1ccc(NC(=O)CSc2nnc3n2CCCCC3)cc1	i	250.1	-0.7	i	x
CCC1CCCCN1CCCNC(=O)CCC(=O)N1CC(C)Oc2ccccc21 (centres undefined)	i	406.9	6.2	i	x
COc1ccccc1NC(=O)c1ccccc1NS(=O)(=O)c1cccs1	i	396.2	12.1	i	x
Cc1nc(SCCc2nc3ccccc3[nH]2)c2oc3ccccc3c2n1	x	281.1	9.6	x	x
O=C(COC(=O)CCC(=O)c1cccs1)Nc1cc(S(=O)(=O)N2CCOCC2)ccc1Cl	i	650.2	-4.8	i	x
Cc1cccc(NC(=O)COc2cccc3c2CCN(C)C3=O)c1C	i	237.1	12.9	i	x
CCCSC1=NN2CCCC(=O)N=C2S1	i	770.7	49.6*	i	5.7
O=C(COC(=O)c1ccccc1Br)Nc1ccccc1F	i	273.0	36.2	i	8.1
COc1ccc(CC(=O)NNC(=O)c2cc(C)oc2C)cc1OC	i	303.2	-2.7	i	x
COCCCN(C(=O)CCOc1ccc(C(C)(C)C)cc1)c1c(N)n(Cc2ccccc2)c(=O)[nH]c1=O	i	122.2	16.0	i	x
CC1CCCC(C)N1CCCNC(=O)c1ccc2nc(N3CCCCC3)sc2c1 (centres undefined)	i	425.6	50.7*	i	2.7
CC(C)C(NC(=O)c1ccccc1)c1nnc(SCC(=O)Nc2nccs2)n1C (centres undefined)	i	157.7	57.9*	i	3.3
COc1ccc(C(=O)C2CCCN(Cc3c[nH]c4ccccc34)C2)c(OC)c1 (centres undefined)	i	203.2	55.1*	i	1.8
Cc1cc(C)n(-c2nc(C)nc(N)n2)n1	i	282.9	1.1	i	-4.2
Cc1noc(C)c1CN1C(=O)c2ccccc2C1=O	i	297.6	7.9	i	x

From PubChem
